Key:
Jak2/2 = test: Inhibition of GM-CSF-induced STAT phosphorylation in PBMCs; assay type: cell-based, human
In short: (§1)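 Ficoll-isolated human PBMCs, cryopreserved, thawed into RPMI/10% heat-inactivated FBS assay medium, 200,000 cells/well. Serially diluted test compound (final 20 μM to 2 × 10−6 μM) or 0.1% DMSO vehicle preincubated 1 h at 37 °C. Cytokine then added for 5–10 min, followed by 30 min shaking at 4 °C and lysis. Phospho-STAT5/STAT4 by MSD immunoassay, phospho-STAT1 by ELISA. IC50 reported as mean ± SD.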

CYP2C8 = CYP2C8 (Homo sapiens, UniProt P10632); test: Cytochrome P450 phenotyping; assay type: in vitro ADME; conditions: recombinant human CYP2C8; with NADPH; 60 minutes; n = 1
CYP2C8, sequence (P10632 whole entry): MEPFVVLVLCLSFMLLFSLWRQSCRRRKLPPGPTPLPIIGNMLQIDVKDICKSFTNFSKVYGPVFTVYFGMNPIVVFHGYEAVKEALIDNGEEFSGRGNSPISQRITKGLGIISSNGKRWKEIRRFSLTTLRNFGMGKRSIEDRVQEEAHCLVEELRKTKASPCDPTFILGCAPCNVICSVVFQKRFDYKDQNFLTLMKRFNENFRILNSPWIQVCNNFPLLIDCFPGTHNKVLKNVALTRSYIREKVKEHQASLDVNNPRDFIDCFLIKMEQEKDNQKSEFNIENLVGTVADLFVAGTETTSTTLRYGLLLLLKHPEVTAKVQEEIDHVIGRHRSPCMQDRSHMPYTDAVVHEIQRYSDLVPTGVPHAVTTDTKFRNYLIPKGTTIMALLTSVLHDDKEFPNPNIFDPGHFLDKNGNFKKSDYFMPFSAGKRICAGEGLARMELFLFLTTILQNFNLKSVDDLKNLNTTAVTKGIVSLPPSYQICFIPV
In short: (§2)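 Recombinant human CYPs prepared at CYP1A2 200 nM, CYP2B6/2C8 250 nM, CYP2C9 100 nM, CYP2D6 50 nM. Test compound added as 2 μM DMSO dosing solution on ice. Plate prewarmed, then 8 mM NADPH solution or blank buffer added. Incubation 60 min (1A2, 2B6, 2C8) or 30 min (2C9, 2D6). Stopped with acetonitrile plus internal standard; supernatant by LC-MS/MS; n = 1.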

[1] = Metabolic stability in liver microsomes; assay type: in vitro ADME; conditions: rat
In short: (§3)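 Test compound from 1 mM DMSO solution preincubated 5 min with dog, human, monkey, rat or minipig liver microsomes. NADPH (10 mM) then added. Reactions stopped at 0, 5, 15 and 30 min with 0.05% formic acid in acetonitrile containing loperamide internal standard. Supernatants analysed by LC-MS/MS; n = 1 per microsome species.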

Jak1/3 = test: Inhibition of IL-2-induced STAT phosphorylation in PBMCs; assay type: cell-based, human
In short: as §1

Jak1/2 = test: Inhibition of IFN-γ-induced STAT phosphorylation in PBMCs; assay type: cell-based; conditions: Homo sapiens, PBMC, read-out: IC50 Mean ± SD
In short: as §1

TXK = TXK (Homo sapiens, UniProt P42681); test: IC50 for kinases of potential cross-over; assay type: biochemical
TXK, sequence (P42681 whole entry): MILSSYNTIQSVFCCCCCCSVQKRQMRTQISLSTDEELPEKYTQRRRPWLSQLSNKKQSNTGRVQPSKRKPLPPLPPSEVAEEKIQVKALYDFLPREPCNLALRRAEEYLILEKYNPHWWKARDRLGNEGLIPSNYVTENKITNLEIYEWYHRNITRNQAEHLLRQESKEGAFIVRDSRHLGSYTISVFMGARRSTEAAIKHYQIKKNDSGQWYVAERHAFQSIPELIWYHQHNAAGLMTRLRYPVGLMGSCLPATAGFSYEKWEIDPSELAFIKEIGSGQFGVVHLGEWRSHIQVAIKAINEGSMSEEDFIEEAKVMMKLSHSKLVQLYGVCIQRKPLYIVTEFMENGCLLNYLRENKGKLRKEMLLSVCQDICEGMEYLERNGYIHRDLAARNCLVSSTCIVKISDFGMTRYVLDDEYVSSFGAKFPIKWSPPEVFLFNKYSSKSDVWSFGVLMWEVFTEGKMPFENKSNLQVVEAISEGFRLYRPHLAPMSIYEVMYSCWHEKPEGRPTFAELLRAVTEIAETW

[2] = Metabolic stability in liver microsomes; assay type: in vitro ADME; conditions: dog
In short: as §3

Jak1 = Jak1 (Homo sapiens, UniProt P23458); test: Inhibition of catalytic domain activity, Jak1; assay type: biochemical
Jak1, sequence (P23458 875-1153 limits assumed): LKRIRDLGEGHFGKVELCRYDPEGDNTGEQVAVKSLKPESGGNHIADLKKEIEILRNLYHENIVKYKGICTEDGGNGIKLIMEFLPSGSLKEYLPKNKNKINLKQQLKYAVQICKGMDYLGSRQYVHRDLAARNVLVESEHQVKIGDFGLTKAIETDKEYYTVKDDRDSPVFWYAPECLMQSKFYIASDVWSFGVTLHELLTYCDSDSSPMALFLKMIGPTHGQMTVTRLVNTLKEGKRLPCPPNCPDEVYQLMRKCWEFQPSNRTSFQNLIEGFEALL
In short: (§4)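 Z′-LYTE biochemical kinase assay run by the vendor per manufacturer's protocol. Each kinase plate carried 0%/100% phosphorylation and 0%/100% inhibition controls. Development-reaction and compound-fluorescence interference controls at each compound concentration. n = 1 per kinase.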

Jak2 = Jak2 (Homo sapiens, UniProt O60674); test: Inhibition of catalytic domain activity, Jak2; assay type: biochemical
Jak2, sequence (O60674 849-1124 limits assumed): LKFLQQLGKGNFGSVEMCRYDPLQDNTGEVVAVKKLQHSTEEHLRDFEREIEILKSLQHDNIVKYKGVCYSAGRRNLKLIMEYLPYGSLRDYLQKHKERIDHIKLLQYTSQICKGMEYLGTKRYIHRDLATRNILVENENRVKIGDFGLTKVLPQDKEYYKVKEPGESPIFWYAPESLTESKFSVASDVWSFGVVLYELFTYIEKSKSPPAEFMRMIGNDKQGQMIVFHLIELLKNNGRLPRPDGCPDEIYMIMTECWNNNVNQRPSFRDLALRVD
In short: as §4

BTK = BTK (Homo sapiens, UniProt Q06187); test: IC50 for kinases of potential cross-over; assay type: biochemical
BTK, sequence (Q06187 whole entry): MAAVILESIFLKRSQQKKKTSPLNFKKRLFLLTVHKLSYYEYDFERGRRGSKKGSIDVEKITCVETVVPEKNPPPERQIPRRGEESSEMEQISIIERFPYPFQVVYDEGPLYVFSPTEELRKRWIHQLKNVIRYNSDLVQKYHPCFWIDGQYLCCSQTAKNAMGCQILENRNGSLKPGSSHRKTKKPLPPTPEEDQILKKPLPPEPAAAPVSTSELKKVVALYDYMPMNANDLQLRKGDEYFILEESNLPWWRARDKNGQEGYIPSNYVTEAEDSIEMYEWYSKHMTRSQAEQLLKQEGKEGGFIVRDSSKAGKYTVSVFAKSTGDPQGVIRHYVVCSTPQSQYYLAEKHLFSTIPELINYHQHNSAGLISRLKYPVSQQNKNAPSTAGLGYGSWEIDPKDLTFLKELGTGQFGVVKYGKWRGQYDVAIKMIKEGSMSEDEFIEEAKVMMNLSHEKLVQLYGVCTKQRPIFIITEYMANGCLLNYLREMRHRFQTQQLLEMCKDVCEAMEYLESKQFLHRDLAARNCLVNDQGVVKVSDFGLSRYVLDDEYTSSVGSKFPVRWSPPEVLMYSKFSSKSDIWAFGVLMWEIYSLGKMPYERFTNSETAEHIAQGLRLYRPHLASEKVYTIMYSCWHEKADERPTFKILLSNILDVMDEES

CYP1A2 = CYP1A2 (Homo sapiens, UniProt P05177); test: Cytochrome P450 phenotyping; assay type: in vitro ADME; conditions: recombinant human CYP1A2; with NADPH; 60 minutes; n = 1
CYP1A2, sequence (P05177 whole entry): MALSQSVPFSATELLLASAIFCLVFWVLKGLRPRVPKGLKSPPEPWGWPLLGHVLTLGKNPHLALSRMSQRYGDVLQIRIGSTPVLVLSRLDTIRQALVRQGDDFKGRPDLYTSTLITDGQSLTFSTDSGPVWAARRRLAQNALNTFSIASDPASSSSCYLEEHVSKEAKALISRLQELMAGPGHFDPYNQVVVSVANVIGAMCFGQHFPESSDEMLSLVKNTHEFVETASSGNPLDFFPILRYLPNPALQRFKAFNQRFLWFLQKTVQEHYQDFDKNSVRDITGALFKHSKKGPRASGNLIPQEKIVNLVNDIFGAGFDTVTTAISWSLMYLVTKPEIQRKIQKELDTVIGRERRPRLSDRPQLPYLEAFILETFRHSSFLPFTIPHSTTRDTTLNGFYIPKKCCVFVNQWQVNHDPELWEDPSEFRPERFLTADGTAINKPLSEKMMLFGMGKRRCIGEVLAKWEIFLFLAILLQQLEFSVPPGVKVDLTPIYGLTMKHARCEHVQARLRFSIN
In short: as §2

[3] = Metabolic stability in liver microsomes; assay type: in vitro ADME; conditions: minipig
In short: as §3

[4] = tested on: moderate or severe atopic dermatitis; test: Phase 2a study ATI-1777-AD-201: efficacy; assay type: in vivo, human
In short: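 Randomized 1:1, double-blind, vehicle-controlled, 14 US sites; stratified by severity. Adults 18–65 with moderate/severe AD (IGA 3–4, 3–20% BSA). Up to 8 ml 2.0% w/w solution or vehicle applied twice daily for 28 days, 2-week follow-up. mEASI, IGA, BSA assessed days 8, 15, 28; PP-NRS tracked. MMRM, 1-sided tests, full analysis set (23 vs 25).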

Jak2/TYK2 = test: Inhibition of IL-12-induced STAT phosphorylation in PBMCs; assay type: cell-based, human
In short: as §1

[5] = Homo sapiens, PBMC, read-out: IC50 Mean ± SD
[6] = day 28, 2% topical solution twice daily, n = 23

**Q.** Which results are given for `CCOC(=O)c1cnc2[nH]ccc2c1N[C@@H]1CCCN(C(=O)CC#N)C1` [ATI-1777, ethyl (R)-4-((1-(2-cyanoacetyl)piperidin-3-yl)amino)-1H-pyrrolo[2,3-b]pyridine-5-carboxylate]?
**A.** Fold Jak1/3 (Jak2/2; GM-CSF, Jak2/2 vs Jak1/3): 41.8 fold; IC50 (Jak2/2; [5]): 794 ± 121 nM; Percentage Remaining (CYP2C8): 41.2%; CLint scaled [1]: 370 mL/min/kg; microsomal CLint [1]: 52 µL/min/mg; half-life ([1]; T1/2, Study 1, n = 1): 6.7 min; half-life ([1]; T1/2, Study 2, n = 1): 27 min; IC50 (Jak1/3; [5]): 19 ± 6 nM; Fold Jak1/3 (Jak1/3; IL-2, Jak1/3 (reference)): 1.0 fold; IC50 (Jak1/2): 97 ± 34 nM; IC50 (TXK): 351 nM; Fold Selectivity (TXK; TXK vs Jak1 (= 1)): 234 fold; CLint scaled [2]: 198 mL/min/kg; microsomal CLint [2]: 46 µL/min/mg; half-life ([2]; T1/2, Study 1, n = 1): 17.4 min; half-life ([2]; T1/2, Study 2, n = 1): 30 min; IC50 (Jak1): 1.5 nM; Fold Selectivity (Jak1; Jak1 reference line of Table 2): 1 fold; IC50 (Jak2): 7.1 nM; IC50 (BTK): 210 nM; Fold Selectivity (BTK; BTK vs Jak1 (= 1)): 140 fold; Percentage Remaining (CYP1A2): 55.7%; CLint scaled [3]: 365 mL/min/kg; microsomal CLint [3]: 295 µL/min/mg; half-life ([3]; T1/2, Study 1, n = 1): 2.85 min; half-life ([3]; T1/2, Study 2, n = 1): 5 min; least squared means change from baseline of PP-NRS score ([4]; SE = 0.548, P = .060 vs vehicle): −2.92; BSA affected by AD, change from baseline ([4]; day 8): −1.55%; BSA affected by AD, change from baseline ([4]; day 15): −3.33%; participants achieving a 50% reduction in mEASI [4, 6]: 91.3%; participants achieving a 75% reduction in mEASI [4, 6]: 65.2%; BSA affected by AD, change from baseline ([4]; day 28, P < .001 vs vehicle): −5.59%; percentage reduction from baseline in mEASI score ([4]; day 28, mixed model for repeated measures without imputation, SE = 5.943): 78.46%; participants achieving an IGA score of 0 or 1 with ≥2 point improvement ([4]; end of treatment period (day 28), P = .131 vs vehicle, n = 23): 39.1%; IC50 (Jak2/TYK2; [5]): 898 ± 178 nM; Fold Jak1/3 (Jak2/TYK2; IL-12, Jak2/TYK2 vs Jak1/3): 47.3 fold

— PMC10825549 (JID Innovations, 2023)
